Source: PubChem BioAssay
rCAG RNA binder – binders of r(CAG) RNA repeats, primary screen, biochemical, fluorescence | r(CAG) RNA repeat, TO-PRO-1 dye displacement fluorescence | inhibition, % at 3 µM | hit rate 1.3% among 370,000;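 active means inhibition above the plate cutoff, the mean of all test compounds on that plate plus 3 SD, cut at about 35% in these data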;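 further: higher means more dye released from RNA so lower well fluorescence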
ABHD4 inh – ABHD4 inhibitors, primary screen, biochemical, fluorescence polarization, mouse; inhibition, % at 8.92 µM; purified mABHD4, FP-Rh probe fluorescence polarization; AID 720543, 2013; (Lyso)-N-acylphosphatidylethanolamine lipase (Mus musculus), Q8VD66; hit rate 0.54% among 370,000;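 active means inhibition exceeding the mean over every tested compound plus 3 SD, cut at about 30% in these data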
Target sequence (Q8VD66 whole entry, looked up): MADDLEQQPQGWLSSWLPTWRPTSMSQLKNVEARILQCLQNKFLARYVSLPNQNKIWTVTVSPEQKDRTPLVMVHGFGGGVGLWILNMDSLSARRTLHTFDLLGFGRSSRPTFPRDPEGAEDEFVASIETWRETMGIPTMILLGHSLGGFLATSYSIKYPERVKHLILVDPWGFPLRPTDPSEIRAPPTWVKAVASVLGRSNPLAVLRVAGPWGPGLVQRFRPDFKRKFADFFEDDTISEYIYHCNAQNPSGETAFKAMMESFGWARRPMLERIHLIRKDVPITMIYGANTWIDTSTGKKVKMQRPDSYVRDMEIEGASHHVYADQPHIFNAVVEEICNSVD
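System: mouse ABHD4 enzyme, wild type / Medium: HEPES pH 7.0, NaCl, Pluronic buffer / Reagent: FP-Rh activity-based fluorescent probe / Control set: S159A mutant high control, sample median low control / Detection: fluorescence polarization with parallel and perpendicular emission, 525/598 nm / Schedule: 45 min + 60 min at 25 °C / Compound dosing: 8.92 µM, single dose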
LEDGF integ inh – blockers of LEDGF/p75-dependent integrase strand transfer – biochemical, TR-FRET, high throughput, primary screen; HIV-1 integrase (with human LEDGF/p75); AID 743269, 2014; hit rate 0.64% among 370,000; TR-FRET IN-LEDGF/p75 DNA integration, Eu/Cy5; inhibition, % at 3.7 µM;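 active means inhibition above the screen-wide mean plus 3 SD, cut at about 13% in these data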;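 further: signal is the Cy5 over europium emission ratio at 671 and 618 nm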
PRMT1 inh – PRMT1 methyltransferase inhibitors, primary screen, biochemical, fluorescence polarization. hit rate 1.3% among 370,000. Protein arginine N-methyltransferase 1 (Homo sapiens), Q99873. recombinant PRMT1, activity-based probe fluorescence polarization. AID 652257, 2013. inhibition, % at 2.79 µM;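 active means inhibition above about 21% made by adding two undisclosed values, limit read from the data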
HTRA1 inhibitor – HTRA1 serine protease inhibitors, primary screen, biochemical, fluorescence polarization, HTS; Q92743; recombinant HTRA1, FP-rhodamine activity-based probe; inhibition, % at 5.96 µM; hit rate 0.5% among 340,000; AID 504803, 2011; in the data active means inhibition above about 36%
DAGLB inhibitor – DAGLB lipase inhibitors, primary screen, biochemical, fluorescence, HTS; HEK293T DAGLB membrane lysate, EnzChek fluorogenic substrate; inhibition, % at 5.17 µM; hit rate 0.059% among 340,000; AID 504411, 2011; in the data active means inhibition above about 34%
A number is an active result; n = inactive; x = no result given. Most compounds without a hit are left out; they make up all but 3.2% or so of the library.

SMILES	rCAG RNA binder	ABHD4 inh	LEDGF integ inh	PRMT1 inh	HTRA1 inhibitor	DAGLB inhibitor
COc1ccc(NS(=O)(=O)c2cccc(C(=O)NN=Cc3ccc(OC)cc3OC)c2)cc1	n	n	n	n	n	n
CN(C)c1ccc(N=Cc2ccco2)cc1	x	x	x	x	55	n
CCN(CC)S(=O)(=O)c1cccc(C(=O)N/N=C/c2ccc(OC)c(O)c2)c1	n	n	n	n	n	n
O=C(CN1C(=O)/C(=C\C=C\c2ccccc2)SC1=S)Nc1ccc(F)cc1	n	n	n	n	n	n
CCCNc1nc2ccccc2c(=O)[nH]1	n	n	n	n	n	n
Cc1cc(NC(=S)Nc2cccc3ccccc23)n[nH]1	n	n	n	23.3	n	n
CCOc1ccc(NC(=O)CSc2nncc(=O)n2N)cc1	n	n	n	34	n	n
O=C(c1cccc([N+](=O)[O-])c1)c1ccc2c(c1)OCCOCCOCCOCCO2	n	n	n	n	x	x
Oc1cccc(Nc2nc(O)c(/C=C3\C=Nc4ccccc43)s2)c1	48	n	n	n	n	n
O=C(COC(=O)Cc1ccc(Cl)cc1Cl)NC1CC1	n	n	n	n	n	n
CCOc1cc(C2Nc3cccc4cccc(c34)N2)ccc1O	x	x	x	x	37.2	n
C=CCN1C(=O)[C@H](CC(=O)NCc2ccc(C)o2)[C@@]2(C(=O)OCC)CCCC=C12	n	n	n	n	x	x
CCCNc1cc(=S)nc(N)[nH]1	n	n	n	21.9	n	n
C=C1C(=O)[C@]23C[C@H]1CC[C@H]2[C@]1(C)CCC[C@@](C)(C(=O)OC)[C@H]1C[C@@H]3O	n	n	n	24.4	x	x
COc1ccc(NC(=O)c2cc([N+](=O)[O-])ccc2NC(=O)CNCc2ccccn2)c(OC)c1	n	n	n	24.7	n	n
COC(=O)[C@]12C[C@H](CC(=O)NCc3cccc(C(F)(F)F)c3)C(=O)N(Cc3ccco3)C1=C[C@H](C(C)(C)C)O[C@@H]2C	n	n	n	n	x	x
CCOC(=O)C1=C(C)N(c2ccccc2)C(=O)/C1=C\c1ccc(O)c(OC)c1	n	n	n	41.7	n	n
COC(=O)CNC(=O)C1Nc2ccccc2C2C=CCC12 (stereo unspecified)	n	n	n	37	n	n
Cc1ccc(O)c(NC2=C(Cl)C(=O)N(Cc3ccccc3)C2=O)c1	n	n	n	24.2	n	n
COc1ccc(S(=O)(=O)N2CCN(Cc3cccc([N+](=O)[O-])c3)CC2)cc1	n	n	n	n	n	n
Nc1cc(S(=O)(=O)O)cc([N+](=O)[O-])c1O	n	n	44.5	n	n	n
S=c1[nH]nc(Nc2cccc(Cl)c2)s1	n	n	n	n	n	n
O=C(CSc1n[nH]c(Cc2ccccc2)n1)Nc1ccccc1Br	n	n	n	24.3	n	n
Cc1cccc(-c2n[nH]c(=S)n2/N=C/c2ccc(C)o2)c1	n	n	n	21.7	n	n
CCn1c(CN2CCOCC2)nnc1SCC(=O)Nc1ccc(C)cc1	n	n	n	n	n	n
SMILES	rCAG RNA binder	ABHD4 inh	LEDGF integ inh	PRMT1 inh	HTRA1 inhibitor	DAGLB inhibitor
CC(=O)c1cccc(S(=O)(=O)NC2CC2)c1	n	n	n	23.0	n	n
O=c1c2[nH]cnc2n(-c2cccc(F)c2)c(=O)n1Cc1ccccc1	n	n	n	n	n	n
O=C(CCN1CCOCC1)Nc1ccc2c(c1)N(C(=O)CN1CCOCC1)c1ccccc1CC2	n	n	n	n	n	n
COC(=O)N/N=C1/C/C(=N\NC(=O)OC)c2ccccc21	n	n	32	n	n	n
COc1ccc2c(COC(=O)CC3Sc4ccccc4NC3=O)cc(=O)oc2c1 (stereo unspecified)	n	n	n	n	n	n
O=C(N=Nc1c(O)[nH]c2ccccc12)c1cccs1	n	n	n	n	n	n
Cc1sc2nc(CSCC(=O)N(C)CC(=O)Nc3ccc(F)cc3)[nH]c(=O)c2c1C	n	n	n	23.1	n	n
CCOC(=O)c1c(C)[nH]c(C=Nc2ccc(OC)cc2)c1O	n	n	n	21.7	n	n
CCOc1ccc(CCNC(=O)C2CCN(c3nn4c(=O)cc(C)nc4s3)CC2)cc1OCC	n	n	n	n	n	n
COc1ccc(-c2nc3ccccc3c(=O)n2NC(=S)N(C)C)cc1	n	n	n	24	n	n
Cc1ccc2c(c1)c1nnc(SCC(=O)N3CCN(c4ccc(F)cc4)CC3)nc1n2CC(=O)O	n	n	n	22.3	n	n
O=C(c1cc(-c2ccco2)nc2ccccc12)N1CCN(Cc2ccccc2)CC1	n	n	n	n	n	n
O=S(=O)(Nc1ccc(-c2cn3c(n2)SCC3)cc1)c1ccccc1F	n	n	n	n	n	n
CCCCn1c(NC(=O)c2ccco2)c(S(=O)(=O)c2ccc(C)cc2)c2nc3ccccc3nc21	59	n	n	n	n	n
Cc1ccc(-c2c(C(=O)Nc3ccccc3C)c(C)[nH]c(=S)c2C#N)o1	n	n	n	34.1	x	x
O=C(CN(CC1CCCO1)C(=O)CNS(=O)(=O)c1ccc(Cl)cc1)NC1CCCC1 (stereo unspecified)	n	n	n	n	n	n
CCOC(=O)c1c2ccc(OCC(=O)N/N=C/c3ccc(C)cc3)cc2n2ccccc12	n	n	n	n	n	n
COc1ccc(OCc2nnc(SCC(=O)Nc3ccccc3C#N)o2)cc1	n	n	n	n	n	n
CCCCCC(=O)Nc1c(-c2cccs2)c(=O)c2ccccc2n1C	n	n	n	n	n	n
COc1ccc2[nH]c3c(N4CCc5ccccc5C4)ncnc3c2c1	n	35.8	n	n	n	n
O=C1Nc2ccccc2C1=Nc1ccc(S(=O)(=O)Nc2nccs2)cc1	48.2	41.8	n	n	n	n
O=C(NCC(c1ccco1)N1CCCCC1)c1ccc(NS(=O)(=O)c2ccc(F)cc2)cc1 (stereo unspecified)	n	n	n	n	n	n
COc1ccc(CCNC(=O)C2CC=CCC2C(=O)O)cc1 (stereo unspecified)	n	n	n	n	n	n
COc1ccc(NC(=O)C[C@@H]2C(=O)N(c3ccc(OC)cc3)CC2(C)C)cc1	n	n	n	n	n	n
CC1CC(=O)c2c(cc3c(-c4c(O)cc(O)c5c(O)c6c(cc45)OC(C)CC6=O)c(O)cc(O)c3c2O)O1 (stereo unspecified)	x	x	x	x	78	n
O=C(COC(=O)CNC(=O)c1ccccc1)NCCc1ccccc1	n	n	n	n	n	n
